Laboratory results from ChEMBL document CHEMBL4680108, “Ancistrolikokine E, a 5,8'-Coupled Naphthylisoquinoline Alkaloid, Eliminates the Tolerance of Cancer Cells to Nutrition Starvation by Inhibition of the Akt/mTOR/Autophagy Signaling Pathway” (2018).
The source made the active and inactive calls. No cut-off for these calls is given here.

Key:
PANC-1 [1] = test: Induction of necrosis in human PANC-1 cells cultured in nutrient-deprived medium assessed as membrane blebbing at 5 uM measured after 24 hrs by ethidium bromide/acridine orange staining based phase contrast microscopy; format: functional, cell-based
Method in brief: (§1)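 PANC-1 cells (2 × 10^5/well) attached in DMEM for 24 h, washed twice with PBS, then treated in NDM (1.25, 2.5, 5 μM; control in NDM alone) for 24 h. Stained with ethidium bromide/acridine orange and imaged in phase-contrast and red/green fluorescence modes (20× objective).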

PANC-1 [2] = test: Induction of apoptotic cell death in human PANC-1 cells cultured in nutrient-deprived medium assessed as intact nuclei at 5 uM measured after 24 hrs by Hoechst 33342 staining based phase-contrast digital microscopy; format: functional
Method in brief: (§2)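 Cells (2 × 10^5) plated in 35 mm dishes, left 24 h to attach, washed twice with PBS, then given 5 μM in NDM for 24 h. Hoechst 33342 added directly to the medium for 5 min. Imaged in phase-contrast and fluorescence modes (20× objective).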

PANC-1 [3] = test: Inhibition of colony formation in human PANC-1 cells cultured in nutrient rich DMEM medium measured after 24 hrs by crystal violet staining based assay; format: functional, cell-based; settings: dose 2.5-10 µM
Method in brief: (§3)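 PANC-1 cells (5 × 10^2/well) attached in DMEM for 24 h, then exposed to 0, 2.5, 5 or 10 μM in DMEM for 24 h (triplicate). Washed, grown in fresh compound-free DMEM for 12 days, fixed in 4% formaldehyde and stained with crystal violet for 10 min. Colony area measured as a percentage of well area.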

PANC-1 [4] = test: Induction of apoptotic cell death in human PANC-1 cells cultured in nutrient-deprived medium assessed as formation of apoptotic bodies at 5 uM measured after 24 hrs by Hoechst 33342 staining based phase-contrast digital microscopy; format: functional; method in brief: as §2
PANC-1 [5] = test: Anticancer activity against human PANC-1 cells assessed as induction of morphological changes at 10 uM measured after 7 hrs by digital cell imaging analysis; format: functional, cell-based
Method in brief: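 PANC-1 cells (3 × 10^6) in 35 mm dishes in nutrient-deprived medium (NDM), treated with 10 μM; kept in a stage-top incubator at 37 °C, 5% CO2. Phase-contrast images taken every 10 min for 24 h (145 frames, 20× objective). Untreated cells in NDM served as control.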

PANC-1 [6] = test: Inhibition of cell migration in human PANC1 cells assessed as wound length at 5 uM cultured in nutrient rich DMEM medium measured after 48 hrs by wound healing assay relative to T0; format: functional; design: scale not given: the % may be the effect or the level left
Method in brief: (§4)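 PANC-1 monolayers (5 × 10^5 cells/well), attached 24 h, scratched about 600 μm with a pipet tip, washed with PBS. Exposed in DMEM to 0–10 μM for 48 h in triplicate. Wound length measured at 10 points on phase-contrast images and expressed relative to initial length at T0.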

PANC-1 [7] = test: Induction of apoptotic cell death in human PANC-1 cells cultured in nutrient-deprived medium assessed as membrane blebbing at 5 uM measured after 24 hrs by Hoechst 33342 staining based phase-contrast digital microscopy; format: functional; method in brief: as §2
PANC-1 [8] = test: Inhibition of colony formation in human PANC-1 cells at 5 uM cultured in nutrient rich DMEM medium measured after 24 hrs by crystal violet staining based assay relative to control; format: functional; method in brief: as §3
PANC-1 [9] = test: Inhibition of colony formation in human PANC-1 cells at 10 uM cultured in nutrient rich DMEM medium measured after 24 hrs by crystal violet staining based assay relative to control; format: functional; method in brief: as §3
PANC-1 [10] = test: Inhibition of Akt/mTOR signaling pathway in human PANC-1 cells cultured in nutrient-deprived medium assessed as decrease in phosphorylated mTOR level at S2448 residue at 40 uM measured after 6 hrs by Western blot analysis relative to control; format: cell-based
Method in brief: (§5)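 Western blot of PANC-1 cells exposed to compound at different concentrations for 6 h in NDM or DMEM. Probed for total and phosphorylated Akt and mTOR and for GβL. Band levels compared with untreated control cells in NDM.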

PANC-1 [11] = test: Inhibition of Akt/mTOR signaling pathway in human PANC-1 cells cultured in nutrient-deprived medium assessed as decrease in GbetaL level measured after 6 hrs by Western blot analysis; format: cell-based; settings: dose 2.5-40 µM; method in brief: as §5
PANC-1 [12] = test: Induction of apoptotic cell death in human PANC-1 cells cultured in nutrient-deprived medium assessed as leakage of cellular contents in to the medium at 5 uM measured after 24 hrs by Hoechst 33342 staining based phase-contrast digital microscopy; format: functional; method in brief: as §2
PANC-1 [13] = test: Induction of apoptosis in human PANC-1 cells cultured in nutrient-deprived medium assessed as induction of active caspase-3 cleavage at 2.5 to 40 uM measured after 6 hrs by Western blot analysis; format: functional, cell-based; settings: dose 2.5-40 µM
Method in brief: (§6)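 PANC-1 cells in NDM or DMEM exposed to compound at different concentrations for 6 h, then immunoblotted for Bcl-2, Bcl-xL and caspase-3.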

PANC-1 [14] = test: Induction of apoptotic cell death in human PANC-1 cells cultured in nutrient-deprived medium assessed as chromatin fragmentation at 5 uM measured after 24 hrs by Hoechst 33342 staining based phase-contrast digital microscopy; format: functional; method in brief: as §2
PANC-1 [15] = test: Inhibition of autophagy in human PANC-1 cells cultured in nutrient-deprived medium after 6 hrs by MDC-staining based fluorescence microscopy analysis; format: functional, cell-based; settings: dose 40.0 µM
Method in brief: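 PANC-1 cells under nutrient starvation given monodansylcadaverine with or without compound for 6 h. Autolysosome fluorescence viewed in fluorescence and phase-contrast modes.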

PANC-1 [16] = test: Inhibition of autophagy in human PANC-1 cells cultured in nutrient-deprived medium assessed as inhibition of LC3-2 expression after 6 hrs by Western blot analysis; format: functional, cell-based; settings: dose 2.5-40 µM
PANC-1 [17] = test: Anticancer activity against human PANC-1 cells assessed as cell death at 10 uM measured within 20 hrs by digital cell imaging analysis relative to control; format: functional
Method in brief: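 PANC-1 cells (3 × 10^6) in 35 mm dishes were exposed to 10 μM compound in nutrient-deprived medium in a stage-top incubator at 37 °C, 5% CO2. Phase-contrast images were taken every 10 min for 24 h (145 frames, 20× objective). Untreated cells in NDM served as control.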

PANC-1 [18] = test: Induction of necrosis in human PANC-1 cells cultured in nutrient-deprived medium assessed as rupture of cell membrane at 5 uM measured after 24 hrs by ethidium bromide/acridine orange staining based phase contrast microscopy; format: functional; method in brief: as §1
PANC-1 [19] = test: Induction of necrosis in human PANC-1 cells cultured in nutrient-deprived medium assessed as round cell morphology at 5 uM measured after 24 hrs by ethidium bromide/acridine orange staining based phase contrast microscopy; format: functional; method in brief: as §1
PANC-1 [20] = test: Inhibition of cell migration in human PANC1 cells assessed as wound length at 10 uM cultured in nutrient rich DMEM medium measured after 48 hrs by wound healing assay relative to T0; format: functional; design: scale not given: the % may be the effect or the level left; method in brief: as §4
PANC-1 [21] = test: Inhibition of Akt/mTOR signaling pathway in human PANC-1 cells cultured in nutrient-deprived medium assessed as decrease in total Akt level measured after 6 hrs by Western blot analysis; format: cell-based; settings: dose 2.5-40 µM; method in brief: as §5
PANC-1 [22] = test: Induction of apoptosis in human PANC-1 cells assessed as inhibition of Bcl-2 after 6 hrs by Western blot analysis; format: functional, cell-based; settings: dose 2.5-40 µM; method in brief: as §6
PANC-1 [23] = test: Inhibition of Akt/mTOR signaling pathway in human PANC-1 cells cultured in nutrient-deprived medium assessed as decrease in phosphorylated mTOR level at S2448 residue measured after 6 hrs by Western blot analysis; format: cell-based; settings: dose 2.5-40 µM; method in brief: as §5

In the case of `COc1cc(OC)c(-c2ccc(O)c3c(OC)cc(C)cc23)c2c1C(C)=N[C@H](C)C2`, the Activity (PANC-1 [1]) is reported as “Active”, the Activity (PANC-1 [2]) is reported as “Active” and the inhibition (PANC-1 [3]) is reported as “Dose-dependent effect”. For the same compound, the Activity (PANC-1 [4]) was “inactive”, the Activity (PANC-1 [5]) was “Active” and the Activity (PANC-1 [6]) was 58%. For the same compound, the Activity (PANC-1 [7]) was “Active”, the inhibition at 5 µM (PANC-1 [8]) was 100% and the inhibition at 10 µM (PANC-1 [9]) was 100%. The inhibition (PANC-1 [10]) was 92%, the inhibition (PANC-1 [11]) was “Dose-dependent effect” and the Activity (PANC-1 [12]) was “Active”. The Activity (PANC-1 [13]) was “inactive”, the Activity (PANC-1 [14]) was “inactive” and the inhibition (PANC-1 [15]) was “Active”. The inhibition (PANC-1 [16]) was “Dose-dependent effect”, the Activity (PANC-1 [17]) was 100% and the Activity (PANC-1 [18]) was “Active”. The Activity (PANC-1 [19]) was “Active”, the Activity (PANC-1 [20]) was 11% and the inhibition (PANC-1 [21]) was “Dose-dependent effect”. The inhibition (PANC-1 [22]) was “Active” and the inhibition (PANC-1 [23]) was “Dose-dependent effect”.
